Columns and labels:
[1] = test system: MV4;11 subcutaneous tumors; test: MV4; format: in vivo, mice; settings: 100 mg/kg daily for 26 days, oral gavage; 157 mm^3 at the beginning of the treatment
How it was run: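 Female C.B-17 SCID mice (5–6 weeks) implanted sc in the right flank with 5×10^6 MV4;11 cells in 1:1 Matrigel. Randomized once tumors reached the target volume. Dosed once daily by oral gavage at 10 ml/kg; vehicle 0.5% MC (400cP) + 0.2% Tween 80 (w/w). Body weight recorded daily. Calipers three times weekly; volume = 0.5×W×W×L; mean ± SEM. Regrowth followed to day 45 after treatment start.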

[2] = test system: MV4;11; test: Cell growth inhibition, CellTiter-Glo; format: cell-based, human
[3] = test system: HOXA9 mRNA in MV4;11 cells; test: qRT-PCR gene expression in MV4; format: cell-based, human; settings: 24h of treatment
How it was run: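 Total RNA from in vitro-grown cells isolated with RNeasy. cDNA made with a High-Capacity reverse transcription kit. TaqMan gene expression assays with gene-specific primers amplified HOXA9, MEIS1, ITGAM, GAPDH and HPRT1. Relative transcript levels calculated by the comparative Ct method.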

[4] = test system: MOLM-13; test: Cell growth inhibition, CellTiter-Glo; format: cell-based

Structure (SMILES): C=CC(=O)N1C[C@@H]2C[C@H]1CN2S(=O)(=O)c1ccc(N2CC(CN3CCC([C@@](CN4CCC4)(c4cccc(F)c4)[C@H]4CCC[C@@H]4NC(=O)OC)CC3)(OC)C2)cc1 [Compound 24, Methyl ((1S,2R)-2-(1-(1-((1-(4-(((1S,4S)-5-acryloyl-2,5-diazabicyclo[2.2.1]heptan-2-yl)-sulfonyl)phenyl)-3-methoxyazetidin-3-yl)methyl)piperidin-4-yl)-2-(azetidin-1-yl)-1-(3-fluoro-phenyl)ethyl)cyclopentyl)carbamate]
- Average tumor volume on day 26 of the treatment [1]: 106 mm^3
- Fold more potent than compound 20 ([2]; MV4;11): 8–10 fold
- Fold more potent than stereoisomer compound 25 ([2]; MV4;11, ratio of IC50): 40 fold
- Concentration as low as which HOXA9 gene expression is effectively modulated [3]: 10 nM
- Fold more potent than compound 20 ([4]; MOLM-13): 8–10 fold
- Fold more potent than stereoisomer compound 25 ([4]; MOLM-13, ratio of IC50): 9 fold

Structure (SMILES): CCC(=O)N1C[C@@H]2C[C@H]1CN2S(=O)(=O)c1ccc(N2CC(CN3CCC([C@@](CN4CCC4)(c4cccc(F)c4)[C@H]4CCC[C@@H]4NC(=O)OC)CC3)(OC)C2)cc1 [Compound 26, Methyl ((1S,2R)-2-(2-(azetidin-1-yl)-1-(3-fluorophenyl)-1-(1-((3-methoxy-1-(4-(((1S,4S)-5-propionyl-2,5-diazabicyclo[2.2.1]heptan-2-yl)sulfonyl)phenyl)azetidin-3-yl)methyl)piperidin-4-yl)ethyl)cyclopentyl)carbamate]
- Times less potent than 24 in inhibition of cell growth ([2]; MV4;11): > 10 times
- Times less potent than 24 in inhibition of cell growth ([4]; MOLM-13): > 10 times

Structure (SMILES): C=CC(=O)N1CC(S(=O)(=O)c2ccc(N3CC(CN4CCC([C@@](CN5CCC5)(c5cccc(F)c5)[C@H]5CCC[C@@H]5NC(=O)OC)CC4)(OC)C3)cc2)C1 [Compound 20, Methyl ((1S,2R)-2-(1-(1-((1-(4-((1-acryloylazetidin-3-yl)sulfonyl)phenyl)-3-methoxyazetidin-3-yl)methyl)piperidin-4-yl)-2-(azetidin-1-yl)-1-(3-fluorophenyl)ethyl)cyclopentyl)carbamate]
- Fold less potent than compound 19 in inhibiting growth ([2]; MV4;11, ratio of IC50): 49 fold
- Fold less potent than compound 19 in inhibiting growth ([4]; MOLM-13, ratio of IC50): 8 fold

Structure (SMILES): C=CC(=O)N1CCC[C@@H](S(=O)(=O)c2ccc(N3CC(CN4CCC([C@@](CN5CCC5)(c5cccc(F)c5)[C@H]5CCC[C@@H]5NC(=O)OC)CC4)(OC)C3)cc2)C1 [Compound 23, Methyl ((1S,2R)-2-(1-(1-((1-(4-(((R)-1-acryloylpiperidin-3-yl)sulfonyl)phenyl)-3-methoxy-azetidin-3-yl)methyl)piperidin-4-yl)-2-(azetidin-1-yl)-1-(3-fluorophenyl)ethyl)cyclopentyl)-carbamate]
- Times more potent than compound 21 ([2]; MV4;11): 2 times
- Times more potent than compound 21 ([4]; MOLM-13): 2 times

Structure (SMILES): COC(=O)N[C@H]1CCC[C@@H]1[C@](CN1CCC1)(c1cccc(F)c1)C1CCN(CC2(OC)CN(c3ccc(S(=O)(=O)C4CN(C(=O)/C=C/CN(C)C)C4)cc3)C2)CC1 [Compound 19, Methyl ((1S,2R)-2-(2-(azetidin-1-yl)-1-(1-((1-(4-((1-((E)-4-(dimethylamino)but-2-enoyl)-azetidin-3-yl)sulfonyl)phenyl)-3-methoxyazetidin-3-yl)methyl)piperidin-4-yl)-1-(3-fluorophenyl)ethyl)cyclopentyl)carbamate]
- Fold more potent than compound 17 in inhibiting proliferation ([2]; MV4;11, ratio of IC50): 72 fold
- Fold more potent than compound 17 in inhibiting proliferation ([4]; MOLM-13, ratio of IC50): 9 fold

Structure (SMILES): C=CC(=O)N1CCC[C@H](S(=O)(=O)c2ccc(N3CC(CN4CCC([C@@](CN5CCC5)(c5cccc(F)c5)[C@H]5CCC[C@@H]5NC(=O)OC)CC4)(OC)C3)cc2)C1 [Compound 22, Methyl ((1S,2R)-2-(1-(1-((1-(4-(((S)-1-acryloylpiperidin-3-yl)sulfonyl)phenyl)-3-methoxy-azetidin-3-yl)methyl)piperidin-4-yl)-2-(azetidin-1-yl)-1-(3-fluorophenyl)ethyl)-cyclopentyl)carbamate]
- Times more potent than compound 21 ([2]; MV4;11): 2 times
- Times more potent than compound 21 ([4]; MOLM-13): 2 times

Source: article PMC8935478 (Journal of medicinal chemistry, 2021)
